Assay results from ChEMBL document CHEMBL1157638, “Fluorescent epigenetic small molecule induces expression of the tumor suppressor ras-association domain family 1A and inhibits human prostate xenograft” (J Med Chem, 2010).

Experiments:
Format in all cases: functional
CCRF-CEM [1] = experiment: Growth inhibition of human CCRF-CEM cells assessed as cell growth at 100 nM relative to untreated control; conditions: read-out: Activity
A498 = experiment: Growth inhibition of human A498 cells assessed as cell growth at 10 uM relative to untreated control; conditions: read-out: Activity
HCC 2998 [2] = experiment: Growth inhibition of human HCC2998 cells assessed as cell growth at 100 nM relative to untreated control; conditions: read-out: Activity
Outline: (§1)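 Run externally at the National Cancer Institute as a 59-cell-line panel screen, with concentrations up to 100 μM. Growth was scored relative to control, where negative growth or total cell kill was possible. Data are in the Supporting Information.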

DU-145 [3] = experiment: Growth inhibition of human DU145 cells assessed as cell growth at 100 nM relative to untreated control; conditions: read-out: Activity; outline: as §1
EKVX [4] = experiment: Growth inhibition of human EKVX cells; outline: as §1
COLO 205 = experiment: Growth inhibition of human COLO205 cells assessed as cell growth at 10 uM relative to untreated control; conditions: read-out: Activity; outline: as §1
CCRF-CEM [5] = experiment: Growth inhibition of human CCRF-CEM cells assessed as cell growth at 1 uM relative to untreated control; conditions: read-out: Activity
HOP-62 [6] = experiment: Growth inhibition of human HOP62 cells; outline: as §1
M14 = experiment: Growth inhibition of human M14 cells
TK-10 = experiment: Growth inhibition of human TK10 cells assessed as cell growth at 10 uM relative to untreated control; conditions: read-out: Activity
NCI-H522 = experiment: Growth inhibition of human NCI-H522 cells assessed as cell growth at 10 nM relative to untreated control; conditions: read-out: Activity
PC-3 [7] = experiment: Growth inhibition of human PC3 cells assessed as cell growth at 1 nM relative to untreated control; conditions: read-out: Activity
Malme-3M [8] = experiment: Growth inhibition of human MALME-3M cells
SR = experiment: Growth inhibition of human SR cells assessed as cell growth at 10 uM relative to untreated control; conditions: read-out: Activity
NCI-H23 [9] = experiment: Growth inhibition of human NCI-H23 cells assessed as cell growth at 1 nM relative to untreated control; conditions: read-out: Activity
HOP-62 [10] = experiment: Growth inhibition of human HOP62 cells assessed as cell growth at 10 nM relative to untreated control; conditions: read-out: Activity; outline: as §1
OVCAR-8 [11] = experiment: Growth inhibition of human OVCAR8 cells assessed as cell growth at 100 nM relative to untreated control; conditions: read-out: Activity
MOLT-4 = experiment: Growth inhibition of human MOLT4 cells
HCC 2998 [12] = experiment: Growth inhibition of human HCC2998 cells assessed as cell growth at 10 uM relative to untreated control; conditions: read-out: Activity; outline: as §1
EKVX [13] = experiment: Growth inhibition of human EKVX cells assessed as cell growth at 10 nM relative to untreated control; conditions: read-out: Activity; outline: as §1
KM12 [14] = experiment: Growth inhibition of human KM12 cells assessed as cell growth at 100 nM relative to untreated control; conditions: read-out: Activity
MDA-MB-231 = experiment: Growth inhibition of human MDA-MB-231 cells assessed as cell growth at 10 uM relative to untreated control; conditions: read-out: Activity
CAKI-1 = experiment: Growth inhibition of human Caki1 cells assessed as cell growth at 10 nM relative to untreated control; conditions: read-out: Activity; outline: as §1
Malme-3M [15] = experiment: Growth inhibition of human MALME-3M cells assessed as cell growth at 1 uM relative to untreated control; conditions: read-out: Activity
NCI/ADR-RES [16] = experiment: Growth inhibition of human NCI/ADR-RES cells assessed as cell growth at 1 nM relative to untreated control; conditions: read-out: Activity
SK-MEL-2 = experiment: Growth inhibition of human SK-MEL-2 cells assessed as cell growth at 1 uM relative to untreated control; conditions: read-out: Activity
OVCAR-8 [17] = experiment: Growth inhibition of human OVCAR8 cells assessed as cell growth at 1 nM relative to untreated control; conditions: read-out: Activity
MDA-MB-435 = experiment: Growth inhibition of human MDA-MB-435 cells assessed as cell growth at 1 nM relative to untreated control; conditions: read-out: Activity
HOP-92 = experiment: Growth inhibition of human HOP92 cells; outline: as §1
NCI-H23 [18] = experiment: Growth inhibition of human NCI-H23 cells assessed as cell growth at 10 nM relative to untreated control; conditions: read-out: Activity
ACHN = experiment: Growth inhibition of human ACHN cells assessed as cell growth at 100 nM relative to untreated control; conditions: read-out: Activity
NCI/ADR-RES [19] = experiment: Growth inhibition of human NCI/ADR-RES cells assessed as cell growth at 1 uM relative to untreated control; conditions: read-out: Activity
LOX IMVI = experiment: Growth inhibition of human LOXIMVI cells assessed as cell growth at 1 uM relative to untreated control; conditions: read-out: Activity
PC-3 [20] = experiment: Growth inhibition of human PC3 cells assessed as cell growth at 100 nM relative to untreated control; conditions: read-out: Activity
SNB-75 [21] = experiment: Growth inhibition of human SNB75 cells assessed as cell growth at 1 uM relative to untreated control; conditions: read-out: Activity
OVCAR-3 = experiment: Growth inhibition of human OVCAR-3 cells assessed as cell growth at 1 nM relative to untreated control; conditions: read-out: Activity
HT-29 = experiment: Growth inhibition of human HT-29 cells
NCI-H322M = experiment: Growth inhibition of human NCI-H322M cells
DU-145 [22] = experiment: Growth inhibition of human DU145 cells assessed as cell growth at 1 nM relative to untreated control; conditions: read-out: Activity; outline: as §1
SNB-75 [23] = experiment: Growth inhibition of human SNB75 cells assessed as cell growth at 10 uM relative to untreated control; conditions: read-out: Activity
UO-31 = experiment: Growth inhibition of human UO31 cells assessed as cell growth at 100 nM relative to untreated control; conditions: read-out: Activity
RXF 393 = experiment: Growth inhibition of human RXF393 cells assessed as cell growth at 10 nM relative to untreated control; conditions: read-out: Activity
UACC-257 [24] = experiment: Growth inhibition of human UACC257 cells
UACC-257 [25] = experiment: Growth inhibition of human UACC257 cells assessed as cell growth at 100 nM relative to untreated control; conditions: read-out: Activity
KM12 [26] = experiment: Growth inhibition of human KM12 cells assessed as cell growth at 1 nM relative to untreated control; conditions: read-out: Activity
SNB-19 = experiment: Growth inhibition of human SNB19 cells assessed as cell growth at 10 uM relative to untreated control; conditions: read-out: Activity
NCI-H23 [27] = experiment: Growth inhibition of human NCI-H23 cells assessed as cell growth at 10 uM relative to untreated control; conditions: read-out: Activity
HCC 2998 [28] = experiment: Growth inhibition of human HCC2998 cells; conditions: read-out: LC50 (the source's name); outline: as §1
[29] = read-out: LC50 (the source's name)

COc1ccc2c(c1)[nH]c1c(C)c(OS(=O)(=O)c3cccc4c(N(C)C)cccc34)ccc12
growth at 0.1 µM (CCRF-CEM [1]): 91% | growth at 10 µM (A498): -4% | growth at 0.1 µM (HCC 2998 [2]): 78% | growth at 0.1 µM (DU-145 [3]): 103% | GI50 (EKVX [4]): 5.44 µM | TGI (EKVX [4]): > 100 µM | CC50 (EKVX [4]; [29]): > 100 µM | growth at 10 µM (COLO 205): 1% | growth at 1 µM (CCRF-CEM [5]): 1% | GI50 (HOP-62 [6]): 17.3 µM | TGI (HOP-62 [6]): > 100 µM | CC50 (HOP-62 [6]; [29]): > 100 µM | GI50 (M14): 50.2 µM | TGI (M14): > 100 µM | CC50 (M14; [29]): > 100 µM | growth at 10 µM (TK-10): 6% | growth at 0.01 µM (NCI-H522): 101% | growth at 0.001 µM (PC-3 [7]): 101% | GI50 (Malme-3M [8]): 3.62 µM | TGI (Malme-3M [8]): > 100 µM | CC50 (Malme-3M [8]; [29]): > 100 µM | growth at 10 µM (SR): 7% | growth at 0.001 µM (NCI-H23 [9]): 89% | growth at 0.01 µM (HOP-62 [10]): 111% | growth at 0.1 µM (OVCAR-8 [11]): 101% | GI50 (MOLT-4): 4.19 µM | TGI (MOLT-4): > 100 µM | CC50 (MOLT-4; [29]): > 100 µM | growth at 10 µM (HCC 2998 [12]): -5% | growth at 0.01 µM (EKVX [13]): 96% | growth at 0.1 µM (KM12 [14]): 97% | growth at 10 µM (MDA-MB-231): 40% | growth at 0.01 µM (CAKI-1): 86% | growth at 1 µM (Malme-3M [15]): 22% | growth at 0.001 µM (NCI/ADR-RES [16]): 107% | growth at 1 µM (SK-MEL-2): 50% | growth at 0.001 µM (OVCAR-8 [17]): 107% | growth at 0.001 µM (MDA-MB-435): 100% | GI50 (HOP-92): 9.51 µM | TGI (HOP-92): 94.8 µM | CC50 (HOP-92; [29]): > 100 µM | growth at 0.01 µM (NCI-H23 [18]): 91% | growth at 0.1 µM (ACHN): 97% | growth at 1 µM (NCI/ADR-RES [19]): 28% | growth at 1 µM (LOX IMVI): 31% | growth at 0.1 µM (PC-3 [20]): 96% | growth at 1 µM (SNB-75 [21]): 24% | growth at 0.001 µM (OVCAR-3): 100% | GI50 (HT-29): 3.71 µM | TGI (HT-29): > 100 µM | CC50 (HT-29; [29]): > 100 µM | GI50 (NCI-H322M): 12.8 µM | TGI (NCI-H322M): > 100 µM | CC50 (NCI-H322M; [29]): > 100 µM | growth at 0.001 µM (DU-145 [22]): 113% | growth at 10 µM (SNB-75 [23]): -12% | growth at 0.1 µM (UO-31): 92% | growth at 0.01 µM (RXF 393): 107% | GI50 (UACC-257 [24]): 11.5 µM | TGI (UACC-257 [24]): > 100 µM | CC50 (UACC-257 [24]; [29]): > 100 µM | growth at 0.1 µM (UACC-257 [25]): 97% | growth at 0.001 µM (KM12 [26]): 110% | growth at 10 µM (SNB-19): 27% | growth at 10 µM (NCI-H23 [27]): 8% | CC50 (HCC 2998 [28]): > 100 µM
